Test results taken from ChEMBL document CHEMBL1914423, “New imidazo[2,1-b]thiazole derivatives: synthesis, in vitro anticancer evaluation, and in silico studies” (Eur J Med Chem, 2011).

Assays:
Type in all cases: functional
SK-OV-3 = assay: Anticancer activity against human SKOV3 cells assessed as cell growth at 10^-5 M after 48 hrs by SRB assay; conditions: SK-OV-3, 48 h, read-out: Activity
HCT-116 = assay: Anticancer activity against human HCT116 cells assessed as cell growth at 10^-5 M after 48 hrs by SRB assay; conditions: HCT-116, 48 h, read-out: Activity
Method in brief: (§1)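 NCI-60 single-dose screen at one concentration. Cells grown in RPMI 1640 with 5% FBS and 2 mM L-glutamine, plated at 5000–40,000 cells/well, and pre-incubated 24 h at 37 °C in 5% CO2 before DMSO-dissolved drug was added. Cells fixed with TCA, SRB-stained, absorbance read at 515 nm. Percent growth calculated against time-zero and untreated control plates.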

SF-295 = assay: Anticancer activity against human SF295 cells assessed as cell growth at 10^-5 M after 48 hrs by SRB assay; conditions: SF-295, 48 h, read-out: Activity
IGROV-1 = assay: Anticancer activity against human IGROV1 cells assessed as cell growth at 10^-5 M after 48 hrs by SRB assay; conditions: IGROV-1, 48 h, read-out: Activity; method in brief: as §1
SK-MEL-5 = assay: Anticancer activity against human SK-MEL-5 cells assessed as cell growth at 10^-5 M after 48 hrs by SRB assay; conditions: SK-MEL-5, 48 h, read-out: Activity
MDA-MB-231 = assay: Anticancer activity against human MDA-MB-231 cells assessed as cell growth at 10^-5 M after 48 hrs by SRB assay; conditions: MDA-MB-231, 48 h, read-out: Activity; method in brief: as §1
SK-MEL-28 = assay: Anticancer activity against human SK-MEL-28 cells assessed as cell growth at 10^-5 M after 48 hrs by SRB assay; conditions: SK-MEL-28, 48 h, read-out: Activity
OVCAR-3 = assay: Anticancer activity against human OVCAR3 cells assessed as cell growth at 10^-5 M after 48 hrs by SRB assay; conditions: OVCAR-3, 48 h, read-out: Activity
OVCAR-8 = assay: Anticancer activity against human OVCAR8 cells assessed as cell growth at 10^-5 M after 48 hrs by SRB assay; conditions: OVCAR-8, 48 h, read-out: Activity
PC-3 = assay: Anticancer activity against human PC3 cells assessed as cell growth at 10^-5 M after 48 hrs by SRB assay; conditions: PC-3, 48 h, read-out: Activity
MDA-MB-468 = assay: Anticancer activity against human MDA-MB-468 cells assessed as cell growth at 10^-5 M after 48 hrs by SRB assay; conditions: MDA-MB-468, 48 h, read-out: Activity
Malme-3M = assay: Anticancer activity against human MALME-3M cells assessed as cell growth at 10^-5 M after 48 hrs by SRB assay; conditions: read-out: Activity; method in brief: as §1
NCI-H226 = assay: Anticancer activity against human NCI-H226 cells assessed as cell growth at 10^-5 M after 48 hrs by SRB assay; conditions: NCI-H226, 48 h, read-out: Activity
NCI-H522 = assay: Anticancer activity against human NCI-H522 cells assessed as cell growth at 10^-5 M after 48 hrs by SRB assay; conditions: NCI-H522, 48 h, read-out: Activity
MCF7 = assay: Anticancer activity against human MCF7 cells assessed as cell growth at 10^-5 M after 48 hrs by SRB assay; conditions: MCF7, 48 h, read-out: Activity; method in brief: as §1
UO-31 = assay: Anticancer activity against human UO31 cells assessed as cell growth at 10^-5 M after 48 hrs by SRB assay; conditions: UO-31, 48 h, read-out: Activity
Method in brief: (§2)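 NCI-60 single-dose screen: cells in RPMI 1640 with 5% FBS and 2 mM L-glutamine, plated at 5000–40,000 cells/well by doubling time, and preincubated 24 h at 37 °C. Compound given at one concentration from DMSO stock. Cells TCA-fixed and SRB-stained, absorbance at 515 nm. Percent growth relative to time-zero and untreated controls; inhibition % = 100 − growth %.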

HCT-15 = assay: Anticancer activity against human HCT15 cells assessed as cell growth at 10^-5 M after 48 hrs by SRB assay; conditions: HCT-15, 48 h, read-out: Activity; method in brief: as §1
NCI-H460 = assay: Anticancer activity against human NCI-H460 cells assessed as cell growth at 10^-5 M after 48 hrs by SRB assay; conditions: NCI-H460, 48 h, read-out: Activity
MOLT-4 = assay: Anticancer activity against human MOLT4 cells assessed as cell growth at 10^-5 M after 48 hrs by SRB assay; conditions: MOLT-4, 48 h, read-out: Activity
CCRF-CEM = assay: Anticancer activity against human CCRF-CEM cells assessed as cell growth at 10^-5 M after 48 hrs by SRB assay; conditions: read-out: Activity; method in brief: as §1
NCI-H322M = assay: Anticancer activity against human NCI-H322M cells assessed as cell growth at 10^-5 M after 48 hrs by SRB assay; conditions: read-out: Activity
K562 = assay: Anticancer activity against human K562 cells assessed as cell growth at 10^-5 M after 48 hrs by SRB assay; conditions: K562, 48 h, read-out: Activity; method in brief: as §1
KM12 = assay: Anticancer activity against human KM12 cells assessed as cell growth at 10^-5 M after 48 hrs by SRB assay; conditions: KM12, 48 h, read-out: Activity; method in brief: as §1
SN12C = assay: Anticancer activity against human SN12C cells assessed as cell growth at 10^-5 M after 48 hrs by SRB assay; conditions: read-out: Activity
RPMI-8226 = assay: Anticancer activity against human RPMI8226 cells assessed as cell growth at 10^-5 M after 48 hrs by SRB assay; conditions: RPMI-8226, 48 h, read-out: Activity
T47D = assay: Anticancer activity against human T47D cells assessed as cell growth at 10^-5 M after 48 hrs by SRB assay; conditions: read-out: Activity; method in brief: as §2
U-251 = assay: Anticancer activity against human U251 cells assessed as cell growth at 10^-5 M after 48 hrs by SRB assay; conditions: U-251, 48 h, read-out: Activity; method in brief: as §2
786-0 = assay: Anticancer activity against human 786-0 cells assessed as cell growth at 10^-5 M after 48 hrs by SRB assay; conditions: 786-0, 48 h, read-out: Activity; method in brief: as §1
M14 = assay: Anticancer activity against human M14 cells assessed as cell growth at 10^-5 M after 48 hrs by SRB assay; conditions: M14, 48 h, read-out: Activity; method in brief: as §1
ACHN = assay: Anticancer activity against human ACHN cells assessed as cell growth at 10^-5 M after 48 hrs by SRB assay; conditions: read-out: Activity; method in brief: as §1
NCI-H23 = assay: Anticancer activity against human NCI-H23 cells assessed as cell growth at 10^-5 M after 48 hrs by SRB assay; conditions: NCI-H23, 48 h, read-out: Activity
HOP-92 = assay: Anticancer activity against human HOP92 cells assessed as cell growth at 10^-5 M after 48 hrs by SRB assay; conditions: HOP-92, 48 h, read-out: Activity; method in brief: as §1

Question: COc1cccc(-c2nc3sccn3c2-c2ccnc(NCCNC(=O)c3cc(C(F)(F)F)cc(C(F)(F)F)c3)n2)c1 was tested. Which growth at 10 µM (SK-OV-3) did it give?
Answer: 97%

Question: What about the growth at 10 µM (HCT-116) of the same compound?
Answer: 69.1%

Question: And the growth at 10 µM (SF-295)?
Answer: 94.5%

Question: And the growth at 10 µM (IGROV-1)?
Answer: 81.5%

Question: And the growth at 10 µM (SK-MEL-5)?
Answer: 75%

Question: What about the growth at 10 µM (MDA-MB-231) of the same compound?
Answer: 82.9%

Question: And the growth at 10 µM (SK-MEL-28)?
Answer: 97.6%

Question: What about the growth at 10 µM (OVCAR-3) of the same compound?
Answer: 90.9%

Question: What about the growth at 10 µM (OVCAR-8) of the same compound?
Answer: 82.4%

Question: And the growth at 10 µM (PC-3)?
Answer: 49.5%

Question: And the growth at 10 µM (MDA-MB-468)?
Answer: 95.6%

Question: And the growth at 10 µM (Malme-3M)?
Answer: 94.1%

Question: And the growth at 10 µM (NCI-H226)?
Answer: 102%

Question: And the growth at 10 µM (NCI-H522)?
Answer: 78.4%

Question: What about the growth at 10 µM (MCF7) of the same compound?
Answer: 72.5%

Question: What about the growth at 10 µM (UO-31) of the same compound?
Answer: 61.2%

Question: What about the growth at 10 µM (HCT-15) of the same compound?
Answer: 83.8%

Question: And the growth at 10 µM (NCI-H460)?
Answer: 92.2%

Question: And the growth at 10 µM (MOLT-4)?
Answer: 67.6%

Question: What about the growth at 10 µM (CCRF-CEM) of the same compound?
Answer: 69.9%

Question: And the growth at 10 µM (NCI-H322M)?
Answer: 95.5%

Question: What about the growth at 10 µM (K562) of the same compound?
Answer: 83.5%

Question: What about the growth at 10 µM (KM12) of the same compound?
Answer: 79.4%

Question: And the growth at 10 µM (SN12C)?
Answer: 90.8%

Question: And the growth at 10 µM (RPMI-8226)?
Answer: 50%

Question: What about the growth at 10 µM (T47D) of the same compound?
Answer: 77%

Question: And the growth at 10 µM (U-251)?
Answer: 92%

Question: What about the growth at 10 µM (786-0) of the same compound?
Answer: 75.9%

Question: And the growth at 10 µM (M14)?
Answer: 79.3%

Question: And the growth at 10 µM (ACHN)?
Answer: 88.2%

Question: What about the growth at 10 µM (NCI-H23) of the same compound?
Answer: 102%

Question: And the growth at 10 µM (HOP-92)?
Answer: 38.5%
